{
  "source": "ChEMBL document CHEMBL4339195",
  "about": "“Di-aryl Sulfonamide Motif Adds π-Stacking Bulk in Negative Allosteric Modulators of the NMDA Receptor” (ACS Med Chem Lett, 2019)",
  "key": {"[1]": {"species": "Rattus norvegicus", "test": "Negative allosteric modulation of rat GABAA alpha1beta2gamma2S expressed in Xenopus laevis oocytes assessed as inhibition of GABA-induced current response at 30 uM at -40 mV holding potential by two-electrode voltage clamp method relative to GABA alone", "assay_type": "cell-based", "outline": "(§1)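 Oocyte two-electrode voltage clamp at -40 mV holding. Test compound co-applied with agonist; response given as percent of the mean of control and recovery currents to agonist alone. Agonists: 100 µM glutamate (AMPA, kainate), 100 µM GABA (GABA receptors), 100 µM glycine (glycine receptor), 100 µM serotonin (5-HT3A), 9 µM ATP (P2X), 1 µM acetylcholine (nicotinic).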"}, "[2]": {"species": "Homo sapiens", "test": "Negative allosteric modulation of human GluA2 R607Q mutant expressed in Xenopus laevis oocytes assessed as inhibition of glutamate-induced current response at 30 uM at -40 mV holding potential by two-electrode voltage clamp method relative to glutamate alone", "assay_type": "cell-based", "outline": "as §1"}, "[3]": {"biological_target": "T1, 5-hydroxytryptamine receptor 3A (Rattus norvegicus) (UniProt P35563)", "T1 sequence (whole entry)": "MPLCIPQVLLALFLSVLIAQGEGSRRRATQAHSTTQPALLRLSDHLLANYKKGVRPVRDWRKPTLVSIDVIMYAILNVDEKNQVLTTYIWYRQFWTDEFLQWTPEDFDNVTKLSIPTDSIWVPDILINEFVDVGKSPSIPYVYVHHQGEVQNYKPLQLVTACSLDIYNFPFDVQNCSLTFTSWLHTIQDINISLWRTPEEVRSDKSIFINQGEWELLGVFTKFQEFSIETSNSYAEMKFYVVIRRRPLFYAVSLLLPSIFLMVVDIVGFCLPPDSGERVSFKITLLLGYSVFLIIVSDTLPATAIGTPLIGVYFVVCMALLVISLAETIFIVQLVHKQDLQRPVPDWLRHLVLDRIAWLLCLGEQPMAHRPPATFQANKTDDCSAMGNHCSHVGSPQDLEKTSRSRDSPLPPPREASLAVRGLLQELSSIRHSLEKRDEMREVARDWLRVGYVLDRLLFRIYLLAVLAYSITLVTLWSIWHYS", "test": "Negative allosteric modulation of rat 5HT3A expressed in Xenopus laevis oocytes assessed as inhibition of serotonin-induced current response at 30 uM at -40 mV holding potential by two-electrode voltage clamp method relative to serotonin alone", "assay_type": "cell-based", "outline": "as §1"}, "[4]": {"biological_target": "T2, Glutamate NMDA receptor; Grin1/Grin2c (Rattus norvegicus) (UniProt P35439+Q00961)", "test": "Potency index, ratio of NP11999 IC50 to test compound IC50 for negative allosteric modulation of recombinant rat GluN1/GluN2C expressed in Xenopus laevis oocytes assessed as inhibition of glutamate/glycine-induced current response", "assay_type": "cell-based"}, "[5]": {"biological_target": "Glutamate receptor ionotropic, kainate 2 (Rattus norvegicus) (UniProt P42260)", "sequence (P42260 whole entry)": "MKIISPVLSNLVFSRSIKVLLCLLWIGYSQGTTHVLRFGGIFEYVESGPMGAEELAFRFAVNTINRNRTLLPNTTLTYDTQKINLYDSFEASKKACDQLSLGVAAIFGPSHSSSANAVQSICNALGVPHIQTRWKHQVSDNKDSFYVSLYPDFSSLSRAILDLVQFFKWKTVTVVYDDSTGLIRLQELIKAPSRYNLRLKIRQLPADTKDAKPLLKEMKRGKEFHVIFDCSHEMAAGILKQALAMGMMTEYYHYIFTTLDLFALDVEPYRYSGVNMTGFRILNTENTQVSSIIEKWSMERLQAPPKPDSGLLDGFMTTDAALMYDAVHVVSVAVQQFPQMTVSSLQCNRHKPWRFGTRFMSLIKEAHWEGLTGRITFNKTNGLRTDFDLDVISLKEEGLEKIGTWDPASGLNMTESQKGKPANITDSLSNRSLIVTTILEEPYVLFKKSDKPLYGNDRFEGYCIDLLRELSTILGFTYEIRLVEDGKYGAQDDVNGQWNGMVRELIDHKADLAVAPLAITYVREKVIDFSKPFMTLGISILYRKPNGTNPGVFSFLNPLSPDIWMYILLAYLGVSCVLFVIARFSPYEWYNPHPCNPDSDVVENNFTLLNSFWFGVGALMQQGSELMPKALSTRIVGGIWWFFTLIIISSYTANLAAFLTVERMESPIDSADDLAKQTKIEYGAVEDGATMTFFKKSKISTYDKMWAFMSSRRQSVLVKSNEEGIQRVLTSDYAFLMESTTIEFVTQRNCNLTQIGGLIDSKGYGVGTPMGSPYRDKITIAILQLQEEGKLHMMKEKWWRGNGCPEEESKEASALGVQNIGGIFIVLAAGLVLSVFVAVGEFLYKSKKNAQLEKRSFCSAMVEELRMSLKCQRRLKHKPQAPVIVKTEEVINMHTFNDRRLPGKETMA", "test": "Negative allosteric modulation of rat GluK2 expressed in Xenopus laevis oocytes assessed as inhibition of glutamate-induced current response at 30 uM at -40 mV holding potential in presence of concanavalin A by two-electrode voltage clamp method relative to glutamate alone", "assay_type": "cell-based", "outline": "as §1"}, "[6]": {"biological_target": "T3, Ionotropic glutamate receptor NMDA 1/2D (Rattus norvegicus) (UniProt P35439+Q62645)", "test": "Negative allosteric modulation of recombinant rat GluN1/GluN2D expressed in Xenopus laevis oocytes assessed as inhibition of glutamate/glycine-induced current response at 30 uM at -40 mV holding potential by two-electrode voltage clamp method relative to glutamate/glycine", "assay_type": "cell-based", "conditions": "values are per cent of control", "outline": "(§2)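 Oocytes recorded while the drug is co-applied with a maximally effective 100 µM glutamate plus 30 µM glycine. Response is expressed as percent of the glutamate/glycine control. IC50 comes from a Hill fit to the average composite concentration-response curve. 8-16 oocytes from 2-3 frogs per compound and receptor.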"}, "[7]": {"biological_target": "T2, Glutamate NMDA receptor; Grin1/Grin2c (Rattus norvegicus)", "test": "Negative allosteric modulation of recombinant rat GluN1/GluN2C expressed in Xenopus laevis oocytes assessed as inhibition of glutamate/glycine-induced current response at saturated concentration at -40 mV holding potential by two-electrode voltage clamp method relative to glutamate/glycine", "assay_type": "cell-based", "outline": "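Hill fit of the composite concentration-response curve in oocytes, with agonist 100 µM glutamate plus 30 µM glycine. Residual response in saturating compound is either fixed at 0 or fitted. 8-16 oocytes from 2-3 frogs.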"}, "[8]": {"biological_target": "Ionotropic glutamate receptor NMDA 1/2D (Rattus norvegicus, UniProt P35439+Q62645)", "test": "Negative allosteric modulation of recombinant rat GluN1/GluN2D expressed in Xenopus laevis oocytes assessed as inhibition of glutamate/glycine-induced current response at -40 mV holding potential by two-electrode voltage clamp method", "assay_type": "cell-based", "outline": "as §2"}, "[9]": {"test_system": "Glutamate receptor 4 (Homo sapiens), P48058 [L505Y]", "sequence (P48058 whole entry L505Y)": "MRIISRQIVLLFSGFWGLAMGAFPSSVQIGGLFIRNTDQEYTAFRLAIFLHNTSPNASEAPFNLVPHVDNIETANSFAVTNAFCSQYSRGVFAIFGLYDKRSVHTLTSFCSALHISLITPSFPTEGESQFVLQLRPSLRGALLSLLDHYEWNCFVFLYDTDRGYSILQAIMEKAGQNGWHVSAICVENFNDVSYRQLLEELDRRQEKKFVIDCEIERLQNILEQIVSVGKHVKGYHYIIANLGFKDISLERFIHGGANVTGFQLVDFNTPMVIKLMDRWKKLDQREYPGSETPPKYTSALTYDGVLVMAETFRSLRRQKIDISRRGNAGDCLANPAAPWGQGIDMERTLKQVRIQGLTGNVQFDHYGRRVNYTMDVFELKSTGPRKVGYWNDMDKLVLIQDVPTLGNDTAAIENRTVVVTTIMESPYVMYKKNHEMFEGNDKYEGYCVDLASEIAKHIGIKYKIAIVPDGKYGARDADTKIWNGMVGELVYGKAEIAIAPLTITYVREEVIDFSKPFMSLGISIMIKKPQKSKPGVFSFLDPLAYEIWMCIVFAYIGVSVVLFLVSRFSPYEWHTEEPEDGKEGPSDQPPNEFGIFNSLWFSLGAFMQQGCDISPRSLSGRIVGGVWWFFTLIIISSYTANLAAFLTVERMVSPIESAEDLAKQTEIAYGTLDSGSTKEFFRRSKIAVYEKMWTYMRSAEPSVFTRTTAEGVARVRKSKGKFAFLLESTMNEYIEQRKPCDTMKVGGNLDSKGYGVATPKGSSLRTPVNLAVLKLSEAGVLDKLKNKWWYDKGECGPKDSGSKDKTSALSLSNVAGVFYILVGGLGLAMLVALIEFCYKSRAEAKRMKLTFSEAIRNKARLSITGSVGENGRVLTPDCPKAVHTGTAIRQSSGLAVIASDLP", "test": "Negative allosteric modulation of human GluA4 L505Y mutant expressed in Xenopus laevis oocytes assessed as inhibition of glutamate-induced current response at 30 uM at -40 mV holding potential by two-electrode voltage clamp method relative to glutamate alone", "assay_type": "cell-based", "outline": "as §1"}, "[10]": {"test_system": "Glutamate receptor 3 (Homo sapiens), P42263 [L513Y]", "sequence (P42263 whole entry L513Y)": "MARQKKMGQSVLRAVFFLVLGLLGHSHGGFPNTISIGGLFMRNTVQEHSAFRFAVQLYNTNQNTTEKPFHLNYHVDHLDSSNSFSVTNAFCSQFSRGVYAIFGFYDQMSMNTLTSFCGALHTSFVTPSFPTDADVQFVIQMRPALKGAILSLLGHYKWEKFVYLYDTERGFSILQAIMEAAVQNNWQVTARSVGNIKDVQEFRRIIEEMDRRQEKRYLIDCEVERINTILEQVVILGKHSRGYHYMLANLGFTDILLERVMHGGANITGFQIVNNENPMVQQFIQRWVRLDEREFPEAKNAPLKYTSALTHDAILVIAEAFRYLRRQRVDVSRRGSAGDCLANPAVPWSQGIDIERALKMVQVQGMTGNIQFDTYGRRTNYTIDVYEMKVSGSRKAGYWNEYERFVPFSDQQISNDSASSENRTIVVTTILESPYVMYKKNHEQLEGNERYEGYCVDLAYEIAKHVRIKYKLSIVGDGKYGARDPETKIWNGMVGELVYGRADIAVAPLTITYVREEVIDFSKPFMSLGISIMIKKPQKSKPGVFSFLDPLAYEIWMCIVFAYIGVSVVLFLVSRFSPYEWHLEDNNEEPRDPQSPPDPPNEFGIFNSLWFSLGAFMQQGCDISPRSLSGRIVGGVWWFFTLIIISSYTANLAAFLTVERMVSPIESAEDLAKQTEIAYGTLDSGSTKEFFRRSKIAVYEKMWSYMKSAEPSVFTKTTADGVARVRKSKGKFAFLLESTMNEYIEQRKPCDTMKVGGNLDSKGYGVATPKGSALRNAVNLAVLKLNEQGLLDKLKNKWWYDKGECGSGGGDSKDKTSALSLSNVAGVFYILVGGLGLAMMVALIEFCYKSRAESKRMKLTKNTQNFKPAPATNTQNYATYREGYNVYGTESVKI", "test": "Negative allosteric modulation of human GluA3 L513Y mutant expressed in Xenopus laevis oocytes assessed as inhibition of glutamate-induced current response at 30 uM at -40 mV holding potential by two-electrode voltage clamp method relative to glutamate alone", "assay_type": "cell-based", "outline": "as §1"}, "[11]": {"biological_target": "Glutamate NMDA receptor; Grin1/Grin2c (Rattus norvegicus, UniProt P35439+Q00961)", "test": "Negative allosteric modulation of recombinant rat GluN1/GluN2C expressed in Xenopus laevis oocytes assessed as inhibition of glutamate/glycine-induced current response at -40 mV holding potential by two-electrode voltage clamp method", "assay_type": "cell-based", "outline": "as §2"}, "[12]": {"biological_target": "T2, Glutamate NMDA receptor; Grin1/Grin2c (Rattus norvegicus)", "test": "Negative allosteric modulation of recombinant rat GluN1/GluN2C expressed in Xenopus laevis oocytes assessed as inhibition of glutamate/glycine-induced current response at 30 uM at -40 mV holding potential by two-electrode voltage clamp method relative to glutamate/glycine", "assay_type": "cell-based", "conditions": "values are per cent of control", "outline": "as §2"}, "[13]": {"biological_target": "Glutamate NMDA receptor; Grin1/Grin2b (Rattus norvegicus) (UniProt P35439+Q00960)", "test": "Negative allosteric modulation of recombinant rat GluN1/GluN2B expressed in Xenopus laevis oocytes assessed as inhibition of glutamate/glycine-induced current response at 30 uM at -40 mV holding potential by two-electrode voltage clamp method relative to glutamate/glycine", "assay_type": "cell-based", "outline": "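Oocyte voltage clamp at -40 mV. Drug co-applied with 100 µM glutamate plus 30 µM glycine; response given as percent of the average of control and recovery currents to agonist alone.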"}, "[14]": {"biological_target": "Glutamate NMDA receptor; Grin1/Grin2b (Rattus norvegicus, UniProt P35439+Q00960)", "test": "Negative allosteric modulation of recombinant rat GluN1/GluN2B expressed in Xenopus laevis oocytes assessed as inhibition of glutamate/glycine-induced current response at -40 mV holding potential by two-electrode voltage clamp method", "assay_type": "cell-based", "outline": "as §2"}, "[15]": {"biological_target": "Glutamate NMDA receptor; Grin1/Grin2a (Rattus norvegicus) (UniProt P35439+Q00959)", "test": "Negative allosteric modulation of recombinant rat GluN1/GluN2A expressed in Xenopus laevis oocytes assessed as residual glutamate/glycine-induced current response at 30 uM at -40 mV holding potential by two-electrode voltage clamp method relative to glutamate/glycine"}, "[16]": {"biological_target": "T3, Ionotropic glutamate receptor NMDA 1/2D (Rattus norvegicus)", "test": "Potency index, ratio of NP11999 IC50 to test compound IC50 for negative allosteric modulation of recombinant rat GluN1/GluN2D expressed in Xenopus laevis oocytes assessed as inhibition of glutamate/glycine-induced current response", "assay_type": "cell-based"}},
  "data": [
    {"smiles": "CCN(CC)C(=O)Oc1ccc(C(=O)Nc2cccc(CCNS(=O)(=O)c3ccccc3)c2)cc1", "values": [
      {"measurement": "inhibition", "setting": "[1]", "value": 90, "unit": "%"},
      {"measurement": "inhibition", "setting": "[2]", "value": 95, "unit": "%"},
      {"measurement": "inhibition", "setting": "[3]", "value": 20, "unit": "%"},
      {"measurement": "Ratio IC50", "setting": "[4]", "value": "< 6"},
      {"measurement": "inhibition", "setting": "[5]", "value": 92, "unit": "%"},
      {"measurement": "residual activity", "setting": "[6]", "value": "8.9 to 9", "unit": "%"},
      {"measurement": "inhibition", "setting": "[7]", "value": 0, "unit": "%"},
      {"measurement": "IC50", "setting": "[8]", "value": 1700, "unit": "nM"},
      {"measurement": "inhibition", "setting": "[9]", "value": 86, "unit": "%"},
      {"measurement": "inhibition", "setting": "[10]", "value": 86, "unit": "%"},
      {"measurement": "IC50", "setting": "[11]", "value": 2400, "unit": "nM"},
      {"measurement": "residual activity", "setting": "[12]", "value": 9, "unit": "%"},
      {"measurement": "inhibition", "setting": "[13]", "value": 24, "unit": "%"},
      {"measurement": "IC50", "setting": "[14]", "value": 7600, "unit": "nM"},
      {"measurement": "residual activity", "setting": "[15]", "value": 85, "unit": "%"},
      {"measurement": "Ratio IC50", "setting": "[16]", "value": "< 6"}
    ]}
  ]
}
